Reference: ChEMBL document CHEMBL5096213 (Bioorg Med Chem, 2022)
Values after ≈ are worked out from the molar mass of the structure shown.

What was measured:
[1] = test system: Mycobacterium tuberculosis variant bovis; assay: Antimycobacterial activity against Mycobacterium bovis BCG Pasteur ATCC35734 assessed as inhibition of bacterial growth incubated for 5 days by broth microdilution method; format: functional; details: BCG Pasteur ATCC35734, 120 h, time 5 day
In short: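 M. bovis BCG Pasteur grown to mid-log (OD600 0.4–0.6), seeded at OD600 0.05 into 2-fold serial compound dilutions in complete Middlebrook 7H9, neutral pH. Incubation 5 days, 37 °C, shaking 90 rpm, humidified. […] At least two experiments, means reported.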

[2] = test system: Mycobacterium tuberculosis variant bovis; assay: Potency index, ratio of pyrazinoic-acid MIC50 to test compound MIC50 for antimycobacterial activity against Mycobacterium bovis BCG Pasteur ATCC35734 assessed as inhibition of bacterial growth incubated for 5 days by broth microdilution method; format: functional; details: time 5 day

Row | Compound | MIC50 [1] | Ratio [2]
1 | Cc1cnc(C(=O)O)cn1 | 3200 µM (≈ 442 µg/mL) | –
2 | O=C(O)c1cnc(Cl)cn1 | 1700 µM (≈ 270 µg/mL) | –
3 | O=C(O)c1cnc2ccccc2n1 | 700 µM (≈ 122 µg/mL) | –
4 | NC(=S)c1cnccn1 | 2700 µM (≈ 376 µg/mL) | –
5 | O=C(O)c1cncnc1 | > 5000 µM | –
6 | CC(=O)c1cnccn1 | > 5000 µM | –
7 | O=C(O)c1ccnnc1 | > 4000 µM | –
8 | O=C(O)c1cccnn1 | > 5000 µM | –
9 | CCCC(=O)Nc1cnc(C(=O)O)c(N)n1 | > 4000 µM | –
10 | CCCNc1cnc(C(=O)O)cn1 | 1400 µM (≈ 254 µg/mL) | –
11 | O=C(O)c1cnc(O)cn1 | > 3000 µM | –
12 | O=C(O)c1nccnc1N1CCSCC1 | > 5000 µM | –
13 | CC(C)(C)Nc1nccnc1C(=O)O | 400 µM (≈ 78.1 µg/mL) | –
14 | O=C(O)c1nccnc1Br | > 4000 µM | –
15 | CCCNc1nccnc1C(=O)O | 200 µM (≈ 36.2 µg/mL) | –
16 | CC(C)CNc1cnc(C(=O)[O-])cn1.[Na+] | 400 µM | 2.5
17 | CC(C)Nc1nccnc1C(=O)O | 20 µM (≈ 3.62 µg/mL) | –
18 | O=C(O)c1nccnc1Nc1ccccc1 | 400 µM (≈ 86.1 µg/mL) | –
19 | CC(=O)Nc1cnc(C(=O)O)c(N)n1 | > 4000 µM | –
20 | Cc1nccnc1C(=O)O | 3500 µM (≈ 483 µg/mL) | –
21 | CCCCNc1nccnc1C(=O)O | 600 µM (≈ 117 µg/mL) | –
22 | CC(C)CN(C)c1cnc(C(=O)O)c(N)n1 | 700 µM (≈ 157 µg/mL) | –
23 | CCN(CC)c1nccnc1C(=O)O | 3600 µM (≈ 703 µg/mL) | –
24 | COc1nccnc1C(=O)O | 2700 µM (≈ 416 µg/mL) | –
25 | CCC(=O)Nc1cnc(C(=O)O)cn1 | 3500 µM (≈ 683 µg/mL) | –
26 | CNc1nccnc1C(=O)O | 700 µM (≈ 107 µg/mL) | –

Row | Compound | MIC50 [1] | Ratio [2]
27 | O=C(O)c1cnc(NC2CCC2)cn1 | > 2500 µM | –
28 | CCCCN(C)c1nccnc1C(=O)O | 2300 µM (≈ 481 µg/mL) | –
29 | O=C(O)c1nccnc1-c1ccccc1 | 1500 µM (≈ 300 µg/mL) | –
30 | NS(=O)(=O)c1cnccn1 | > 4000 µM | –
31 | CCCCN(C)c1cnc(C(=O)O)c(N)n1 | 200 µM (≈ 44.9 µg/mL) | –
32 | CC(C)CNc1cncc(C(=O)[O-])n1.[Na+] | > 2500 µM | 2.5
33 | Cc1cccc(-c2nccnc2C(=O)O)c1 | 800 µM (≈ 171 µg/mL) | –
34 | O=C(O)c1nccnc1N1CCCCC1 | > 2500 µM | –
35 | Cc1ccccc1-c1nccnc1C(=O)O | > 5000 µM | –
36 | CCNc1nccnc1C(=O)[O-].[Na+] | 400 µM | 2.5
37 | CCC(=O)Nc1cncc(C(=O)O)n1 | 200 µM (≈ 39 µg/mL) | 5
38 | O=C(O)c1nccnc1NCc1ccccc1 | 200 µM (≈ 45.8 µg/mL) | –
39 | CC(C)C(=O)Nc1cnc(C(=O)O)c(N)n1 | > 4000 µM | –
40 | O=C(O)c1nccnc1Cl | 1800 µM (≈ 285 µg/mL) | –
41 | O=C(O)c1ncccn1 | > 4000 µM | –
42 | CC(C)Nc1cnc(C(=O)O)c(N)n1 | 1200 µM (≈ 235 µg/mL) | –
43 | O=C(O)c1cncc(-c2ccccc2)n1 | 1700 µM (≈ 340 µg/mL) | –
44 | c1cnc(-c2nnn[nH]2)cn1 | > 4000 µM | –
45 | CCNc1cnc(C(=O)[O-])cn1.[Na+] | 1800 µM | 2.5
46 | CC(C)CN(C)c1nccnc1C(=O)O | 3500 µM (≈ 732 µg/mL) | –
47 | Nc1cnc(C(=O)O)cn1 | 800 µM (≈ 111 µg/mL) | –
48 | CN(Cc1ccccc1)c1nccnc1C(=O)O | 700 µM (≈ 170 µg/mL) | –
49 | COc1cnc(C(=O)O)cn1 | 3500 µM (≈ 539 µg/mL) | –
50 | O=C(O)c1cnc(Br)cn1 | 2500 µM (≈ 507 µg/mL) | –
51 | O=C(O)c1nccnc1N1CCC2(CC1)CC2 | > 2500 µM | –
52 | O=C(O)c1nccnc1N1CCOCC1 | > 5000 µM | –

Row | Compound | MIC50 [1] | Ratio [2]
53 | O=C(O)c1cncc(O)n1 | > 2400 µM | –
54 | O=C(O)c1cncc(Br)n1 | 3000 µM (≈ 609 µg/mL) | –
55 | Nc1cncc(C(=O)O)n1 | 2600 µM (≈ 362 µg/mL) | –
56 | O=C(O)c1nccnc1NC1CCCC1 | 400 µM (≈ 82.9 µg/mL) | –
57 | O=C(O)c1ccncn1 | 2000 µM (≈ 248 µg/mL) | –
58 | CC(C)CNc1nccnc1C(=O)[O-].[Na+] | 200 µM | 2.5
59 | O=C(O)c1cncc(Cl)n1 | 1000 µM (≈ 159 µg/mL) | –
60 | CCNc1cncc(C(=O)[O-])n1.[Na+] | > 2500 µM | 2.5
61 | CCC(=O)Nc1nccnc1C(=O)O | 1500 µM (≈ 293 µg/mL) | –
62 | O=C(O)c1nccnc1NC1CCC1 | 400 µM (≈ 77.3 µg/mL) | –
63 | O=C(O)c1cncc(NC2CCC2)n1 | > 2500 µM | –
64 | CC(=O)NS(=O)(=O)c1cnccn1 | > 4000 µM | –
65 | Nc1nccnc1C(=O)O | 800 µM (≈ 111 µg/mL) | –
66 | Cc1ccc(-c2nccnc2C(=O)O)cc1 | 1000 µM (≈ 214 µg/mL) | –
67 | O=C(O)c1cnc(-c2ccccc2)cn1 | > 4000 µM | –
68 | O=C(O)c1nccnc1O | > 4000 µM | –
69 | COc1cncc(C(=O)O)n1 | 2000 µM (≈ 308 µg/mL) | –
70 | Cc1cncc(C(=O)O)n1 | 2400 µM (≈ 332 µg/mL) | –
71 | O=C(O)c1nccnc1N1CCCC1 | 4700 µM (≈ 908 µg/mL) | –
72 | O=C(O)c1ccccn1 [2-PICOLINIC ACID] | 700 µM (≈ 86.2 µg/mL) | –
73 | O=C(O)c1ccccc1 [BENZOIC ACID] | 2200 µM (≈ 269 µg/mL) | –
74 | O=C(O)c1ccncc1 [ISONICOTINIC ACID] | 2700 µM (≈ 332 µg/mL) | –
75 | O=C(O)c1cccnc1 [NIACIN] | 900 µM (≈ 111 µg/mL) | –
76 | O=C(O)c1cnccn1 [PYRAZINOIC ACID] | 1000 µM (≈ 124 µg/mL) | –
